Here are results for 43 molecules from ChEMBL document CHEMBL2396522, “Synthesis and pharmacological profiling of analogues of benzyl quinolone carboxylic acid (BQCA) as allosteric modulators of the M1 muscarinic receptor” (J Med Chem, 2013).

For the first test, the target named is T1, Muscarinic acetylcholine receptor M1 (Homo sapiens, UniProt P11229).
T1 sequence (P11229 whole entry): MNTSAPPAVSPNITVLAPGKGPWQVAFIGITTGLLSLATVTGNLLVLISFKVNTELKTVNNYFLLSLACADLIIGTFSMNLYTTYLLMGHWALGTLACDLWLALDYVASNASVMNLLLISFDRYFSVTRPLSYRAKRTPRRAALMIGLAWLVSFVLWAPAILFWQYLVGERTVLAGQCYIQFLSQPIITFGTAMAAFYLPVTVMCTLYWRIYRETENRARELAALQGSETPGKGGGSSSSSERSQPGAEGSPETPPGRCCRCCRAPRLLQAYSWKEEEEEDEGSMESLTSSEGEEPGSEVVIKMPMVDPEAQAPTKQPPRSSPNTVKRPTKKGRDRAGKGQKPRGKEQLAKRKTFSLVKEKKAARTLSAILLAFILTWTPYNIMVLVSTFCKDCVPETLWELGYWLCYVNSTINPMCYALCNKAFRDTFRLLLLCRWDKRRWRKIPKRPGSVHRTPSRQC
As to the kind of experiment: Allosteric modulation of human muscarinic M1 acetylcholine receptor expressed CHO cells assessed as intracellular calcium mobilization after 1 hr by Fluo-4-AM based fluorescence assay. The test is classed as functional, cell-based. The essentials:
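Cells were FlpInCHO-hM1, serum-starved overnight, then loaded 1 h at 37 °C with 1 μM Fluo-4-AM in Ca2+ buffer (pH 7.4, 4 mM probenecid). ACh titrations with or without increasing modulator concentrations were co-added at 20 s. Curves were fitted to an operational model of allosterism (αβ, τB). Experiments were done three to four times in duplicate.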
A general note: Calcium flux is commonly read through the fluorescence of an indicator in the cells.
The EC50 is the concentration that produces a half-maximal response. As for `COc1ccc(Cn2cc(C(=O)O)c(=O)c3c(F)ccc(F)c32)cc1`, the concentration for a half-maximal effect (EC50) was 31.6 nM.

A further test has as its target T2, Muscarinic acetylcholine receptor M1 (Homo sapiens) (UniProt P11229).
T2 sequence (whole entry): T1 sequence (P11229 whole entry)
As to the kind of experiment: Displacement of [3H]-NMS from human muscarinic M1 acetylcholine receptor expressed CHO cells after 4 hrs by scintillation counting. The test is classed as cell-based. The gist of the method:
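Whole FlpInCHO cells stably expressing human M1 mAChR, 20000/well, grown 8 h at 37 °C then serum-starved overnight. Binding buffer 10 mM HEPES, 100 mM NaCl, 10 mM MgCl2, pH 7.4. […] Ice-cold 0.9% NaCl washes, scintillation counting. Curves fitted to allosteric ternary complex model giving pKB and log α.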
For orientation: In a radioligand displacement assay an active substance lowers the binding of a labelled ligand.
Broadly, the pKb is −log10 of the Kb, conventionally taken in molar units. `NCC#Cc1ccc(Cn2cc(C(=O)O)c(=O)c3c(F)ccc(F)c32)cc1`: the pKb was 4.96.
`COc1ccc(Cn2cc(C(=O)O)c(=O)c3ccccc32)cc1` returned a negative-log Kb (pKb) of 4.72.
On to `O=C(O)c1cn(Cc2cccc(-c3ccccc3)c2)c2c(F)ccc(F)c2c1=O`, for which the negative-log Kb (pKb) was determined as 5.55.
In turn, `CCOC(=O)c1cn(Cc2ccc(-c3ccccc3)cc2)c2c(OC)ccc(F)c2c1=O` came in with a pKb of 5.32.
On to `O=C(O)c1cn(Cc2ccc(-c3ccccc3)cc2)c2c(F)ccc(F)c2c1=O`, for which the pKb was determined as 5.36.
Same read-out and setting: the result for `COc1cccc2c1c(=O)c(C(=O)O)cn2Cc1ccc(-c2ccccc2)cc1` reads 5.67; that for `COc1ccc(Cn2cc(C(=O)NCc3ccccc3)c(=O)c3c(F)ccc(F)c32)cc1`, 4.63; that for `COc1cccc2c(=O)c(C(=O)O)cn(Cc3ccc(-c4ccccc4)cc3)c12`, 5.71.
On the same count and under the same terms, the result for `O=C(O)c1cn(CC2CCN(Cc3ccccc3)CC2)c2ccccc2c1=O` reads 5.13; that for `CCOC(=O)c1cn(Cc2ccc(-c3ccccc3)cc2)c2c(OC)cccc2c1=O`, 4.08; that for `CCOC(=O)c1cn(Cc2ccc(OC)cc2)c2c(OC)ccc(F)c2c1=O`, 4.82.
Turning to `COc1ccc(Cn2cc(C(=O)NCCO)c(=O)c3c(F)ccc(F)c32)cc1`, the pKb came to 4.65.
The same measure, in the same setting: next, `CCOC(=O)c1cn(Cc2ccc(-c3ccccc3)cc2)c2cccc(OC)c2c1=O`: 5.16; `COc1ccc(Cn2cc(C(=O)NN3CCCCC3)c(=O)c3c(F)ccc(F)c32)cc1`: 5.07; `O=C(O)c1cn(CC2CCN(C(=O)Nc3ccccc3)CC2)c2ccccc2c1=O`: 4.66.
As for `COc1ccc(-n2cc(C(=O)O)c(=O)c3ccccc32)cc1`, the pKb stood at 4.65.
Still for that read-out and setting: next, `CNC(=O)c1cn(Cc2ccc(OC)cc2)c2c(F)ccc(F)c2c1=O`: 4.92; `COc1ccc(Cn2cc(C(=O)O)c(=O)c3c(F)ccc(F)c32)cc1`: 4.96; `O=C(O)c1cn(-c2ccc(-c3ccccc3)cc2)c2ccccc2c1=O`: 4.73.
The same measure, in the same setting: the result for `COc1ccc(Cn2cc(C(=O)NC(C)=O)c(=O)c3c(F)ccc(F)c32)cc1` reads 4.35.
The molecule `O=C(O)c1cn(Cc2ccc(-c3ccccc3)cc2)c2c(F)ccc(O)c2c1=O` displayed a negative logarithm of the Kb (pKb) of 5.55.
On the same count and under the same terms, next, `COc1ccc(Cn2cc(C(=O)Nc3ccccc3)c(=O)c3c(F)ccc(F)c32)cc1`: 4.8; `COc1ccc(Cn2cc(C(=O)NS(C)(=O)=O)c(=O)c3c(F)ccc(F)c32)cc1`: 4.63.
On to `COc1ccc(Cn2cc(C(=O)O)c(=O)c3c(OC)cccc32)cc1`, for which the negative logarithm of the Kb (pKb) is 4.62.
The same measure, in the same setting: next, `COc1ccc(Cn2cc(C(=O)N(C)C)c(=O)c3c(F)ccc(F)c32)cc1`: 4.48; `CCOC(=O)c1cn(Cc2ccc(OC)cc2)c2cccc(OC)c2c1=O`: 4.22.
On to `CCOC(=O)c1cn(Cc2ccc(OC)cc2)c2c(OC)cccc2c1=O`, for which the pKb came to 4.51.
`CCNC(=O)c1cn(Cc2ccc(OC)cc2)c2c(F)ccc(F)c2c1=O`: the pKb came to 5.78.
On to `CC(C)(C)OC(=O)N1CCC(Cn2cc(C(=O)O)c(=O)c3ccccc32)CC1`, for which the negative-log Kb (pKb) was 4.7.
As for `O=C(O)c1cn(CC2CCNCC2)c2ccccc2c1=O`, the negative logarithm of the Kb (pKb) amounted to 4.82.
Consider `CCOC(=O)c1cn(Cc2ccc(OC)cc2)c2c(F)ccc(F)c2c1=O`, for which the negative logarithm of the Kb (pKb) was 5.12.
As for `COc1ccc(Cn2cc(C(=O)N3CCCCC3)c(=O)c3c(F)ccc(F)c32)cc1`, the negative-log Kb (pKb) was determined as 4.71.
`CCOC(=O)c1cn(Cc2ccc(-c3ccccc3)cc2)c2c(F)ccc(F)c2c1=O` yielded a pKb of 3.75.
In turn, `O=C(O)c1cn(Cc2ccccc2-c2ccccc2)c2c(F)ccc(F)c2c1=O` gave a pKb of 5.
As for `COc1ccc(Cn2cc(C(=O)N[C@H]3CCCC[C@@H]3O)c(=O)c3c(F)ccc(F)c32)cc1`, the pKb is 4.99.
`COc1ccc(Cn2cc(C(=O)NO)c(=O)c3c(F)ccc(F)c32)cc1`: the negative-log Kb (pKb) is 4.8.
In turn, `COc1ccc(Cn2cc(C#N)c(=O)c3c(F)ccc(F)c32)cc1` displayed a pKb of 4.66.
Turning to `COc1ccc(Cn2cc(-c3nnn[nH]3)c(=O)c3c(F)ccc(F)c32)cc1`, the pKb came to 4.97.
Molecule `COc1ccc(Cn2cc(C(=O)O)c(=O)c3c(F)ccc(OC)c32)cc1` gave a negative logarithm of the Kb (pKb) of 4.86.
For `COc1ccc(F)c2c(=O)c(C(=O)O)cn(Cc3ccc(-c4ccccc4)cc3)c12`, the negative-log Kb (pKb) is 5.84.
Consider `COc1ccc(Cn2cc(C(N)=O)c(=O)c3c(F)ccc(F)c32)cc1`, for which the negative logarithm of the Kb (pKb) turned out to be 5.17.
Same read-out and setting: the result for `COc1ccc(Cn2cc(C(=O)N3CCOCC3)c(=O)c3c(F)ccc(F)c32)cc1` reads 4.97.
`COc1ccc(Cn2cc(C(=O)O)c(=O)c3cccc(OC)c32)cc1` yielded a negative-log Kb (pKb) of 4.75.

The next test concerns the target T1, Muscarinic acetylcholine receptor M1. Put plainly: Agonist activity at human muscarinic M1 acetylcholine receptor expressed CHO cells assessed as intracellular calcium mobilization after 1 hr by Fluo-4-AM based fluorescence assay. The test is classed as functional, cell-based. The essentials: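 FlpInCHO cells stably expressing human M1 were seeded at 20000/well, grown 8 h at 37 °C in DMEM with 5% FBS, and serum-starved overnight. They were loaded 1 h at 37 °C with 1 μM Fluo-4-AM in HEPES Ca2+ buffer (0.5% BSA, 4 mM probenecid, pH 7.4). Modulator alone was added at 20 s and fluorescence was read at 485/520 nm over 100 s. Peak minus baseline was normalized to 100 μM ATP. Efficacy came from an operational model of allosteric agonism.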
As for `COc1ccc(Cn2cc(C(=O)O)c(=O)c3c(F)ccc(F)c32)cc1`, the 50% effective concentration (EC50) is 31.6 nM.
